As a reminder, the pIC50 is −log10 of the IC50, conventionally taken in molar units. High values mean a low IC50, low ones a high IC50. By GI50 is commonly meant the concentration giving 50% growth inhibition. A high value points to less potent growth inhibition. As usually defined, the pEC50 is the negative decadic logarithm of the EC50, by convention in mol/L. As a reminder, the solubility is how much of the substance goes into solution per volume.

The values below come from ChEMBL document CHEMBL1800024, “A novel class of trans-methylpyrazoline analogs of combretastatins: synthesis and in-vitro biological testing” (Eur J Med Chem, 2011).

pEC50, pIC50: −log10 of the molar value. ≈ marks a conversion by molar mass, not a printed value.

One data set relates to L1210. In words: Cytotoxicity against mouse L1210 cells after 72 hrs by MTT assay. Type of data set: functional, cell-based. The conditions noted are these: L1210, 72 h. Put shortly: (§1)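 Murine B16 melanoma and L1210 lymphoma cells in culture were exposed to compound continuously for 72 h. Viability was read by MTT assay, and IC₅₀ was derived from growth inhibition.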
In general terms: Tetrazolium dyes change colour on reduction, which living cells bring about.

For the next data set, the system named is B16. In words: Cytotoxicity against mouse B16 cells after 72 hrs by MTT assay. Type of data set: functional, cell-based. The conditions noted are these: B16, 72 h. Put shortly:
as §1

The subject of another data set is T47D. Nature of the data set: Growth inhibition of human T47D cells. Conditions: read-out: pTGI. Type of data set: functional.
In another data set the test system is MOLT-4. In words: Growth inhibition of human MOLT4 cells. Type of data set: functional.
The subject of a further data set is SF-539. Nature of the data set: Growth inhibition of human SF539 cells. Type of data set: functional.
The test system of the next data set is HL-60(TB). Nature of the data set: Growth inhibition of human HL-60(TB) cells. The format is functional.
A further data set relates to NCI-H23. In words: Growth inhibition of human NCI-H23 cells. Type of data set: functional.
The subject of the next data set is A10. In words: Induction of interphase microtubule depolymerization in rat A10 cells. Type of data set: functional, cell-based.
Another data set has as its system MDA-MB-231. Nature of the data set: Growth inhibition of human MDA-MB-231 cells. Type of data set: functional.
The next data set has as its system CAKI-1. In words: Growth inhibition of human Caki1 cells. The format is functional.
The next data set deals with NCI-H522. Nature of the data set: Growth inhibition of human NCI-H522 cells. The format is functional.
A further data set deals with U-251. In words: Growth inhibition of human U251 cells. Type of data set: functional.
Another data set concerns SK-MEL-5. Nature of the data set: Growth inhibition of human SK-MEL-5 cells. Type of data set: functional.
Another data set deals with SK-OV-3. Nature of the data set: Growth inhibition of human SKOV3 cells. The format is functional.
Data set [1] is described as follows: Aqueous solubility of the compound. Type of data set: physicochemical. An outline of the steps: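 Maximum aqueous solubility was measured with a modified filter-plate solubility protocol.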
In data set [2] the test system is MDA-MB-435. In words: Cytotoxicity against human MDA-MB-435 cells after 48 hrs by SRB assay. Conditions: MDA-MB-435, 48 h. Type of data set: functional, cell-based.
The test system of a further data set is BT-549. In words: Growth inhibition of human BT549 cells. Type of data set: functional.
The subject of the next data set is HCT-116. In words: Growth inhibition of human HCT116 cells. The format is functional.
For a further data set, the system named is LOX IMVI. In words: Growth inhibition of human LOXIMVI cells. Type of data set: functional.
For a further data set, the system named is UACC-257. Nature of the data set: Growth inhibition of human UACC257 cells. Type of data set: functional.
Data set [3] relates to MDA-MB-435. Nature of the data set: Ratio of EC50 for interphase microtubule depolymerization in rat A10 cells to IC50 for cytotoxicity against human MDA-MB-435 cells. Type of data set: functional.
In a further data set the test system is NCI-H322M. In words: Growth inhibition of human NCI-H322M cells. Type of data set: functional.
For the next data set, the system named is Malme-3M. Nature of the data set: Growth inhibition of human MALME-3M cells. Type of data set: functional.
For the next data set, the system named is SNB-19. Nature of the data set: Growth inhibition of human SNB19 cells. Type of data set: functional.
In the next data set the test system is RXF 393. Nature of the data set: Growth inhibition of human RXF393 cells. The format is functional.
The next data set relates to SF-295. In words: Growth inhibition of human SF295 cells. The format is functional.

With `COc1cc([C@@H]2C(C)=NN(C(C)=O)[C@H]2c2ccccc2)cc(OC)c1OC` (relative stereo), the pIC50 in the data set with L1210 was 4.33; with B16, less than 4.00.

On to `COc1cc([C@@H]2C(C)=NN(C(C)=O)[C@H]2c2ccc(C)cc2)cc(OC)c1OC` (relative stereo), for which the pIC50 in the data set with L1210 is 5.22; in the data set with B16, 4.34.

Take `COc1cc([C@@H]2C(C)=NN(C(C)=O)[C@H]2c2ccc(Cl)cc2)cc(OC)c1OC` (relative stereo): the pIC50 with L1210 and in the data set on B16 was less than 4.00 each time.

As to `COc1cc([C@@H]2C(C)=NN(C(C)=O)[C@H]2c2ccc(Br)cc2)cc(OC)c1OC` (relative stereo), the pIC50 with L1210 is 4.48; with B16 it was less than 4.00.

On to `COc1cc([C@@H]2C(C)=NN(C(C)=O)[C@H]2c2ccc([N+](=O)[O-])cc2)cc(OC)c1OC` (relative stereo), for which the pIC50 with L1210 and with B16 was less than 4.00 in each case.

For the molecule `COc1ccc([C@H]2[C@H](c3cc(OC)c(OC)c(OC)c3)C(C)=NN2C(C)=O)cc1` (relative stereo), the pIC50 is 5.08 in the data set on L1210 and 4.02 with B16.

As to `COc1cc([C@@H]2C(C)=NN(C(C)=O)[C@H]2c2cccc([N+](=O)[O-])c2)cc(OC)c1OC` (relative stereo), the pIC50 in the data set on L1210 and in the data set on B16 was less than 4.00 throughout.

In the case of `COc1cc([C@@H]2C(C)=NN(C(C)=O)[C@H]2c2ccc(Cl)c(Cl)c2)cc(OC)c1OC` (relative stereo), the pIC50 is 4.44 in the data set on L1210 and less than 4.00 in the data set on B16.

Take `COc1ccc([C@H]2[C@H](c3cc(OC)c(OC)c(OC)c3)C(C)=NN2C(C)=O)cc1OC` (relative stereo): the pIC50 in the data set with L1210 is 4.47; in the data set on B16, less than 4.00.

For the molecule `COc1ccc([C@H]2[C@H](c3cc(OC)c(OC)c(OC)c3)C(C)=NN2C(C)=O)cc1O` (relative stereo), the TGI in the data set with T47D was more than 100 µM; with MOLT-4 (read-out: pTGI), more than 100 µM; in the data set on SF-539 (read-out: pTGI (converted)) it was 4.37 µM; in the data set on HL-60(TB) (read-out: pTGI (converted)) it was 7.76 µM; in the data set with NCI-H23 (read-out: pTGI), more than 100 µM; with MDA-MB-231 (read-out: pTGI), more than 100 µM. Besides, the TGI is more than 100 µM in the data set on CAKI-1 (read-out: pTGI); 11.7 µM in the data set with NCI-H522 (read-out: pTGI (converted)); more than 100 µM in the data set with U-251 (read-out: pTGI); 14.1 µM in the data set with SK-MEL-5 (read-out: pTGI (converted)); 9.55 µM with SK-OV-3 (read-out: pTGI (converted)); more than 100 µM with BT-549 (read-out: pTGI). In addition, the TGI was 34.7 µM in the data set on HCT-116 (read-out: pTGI (converted)); more than 100 µM in the data set with LOX IMVI (read-out: pTGI); more than 100 µM in the data set with UACC-257 (read-out: pTGI); 51.3 µM in the data set on NCI-H322M (read-out: pTGI (converted)); more than 100 µM with Malme-3M (read-out: pTGI); more than 100 µM in the data set with SNB-19 (read-out: pTGI). Further, the TGI with RXF 393 (read-out: pTGI) and with SF-295 (read-out: pTGI) was more than 100 µM throughout. Further, the pIC50 is 5.48 in the data set on L1210, 5.17 with B16 and 6.05 in the data set on MDA-MB-435 [2]. For the same molecule, the GI50 was 5.75 µM with MOLT-4; 0.741 µM in the data set on SF-539; 1.78 µM in the data set on HL-60(TB); 3.72 µM in the data set with NCI-H23; 4.07 µM in the data set with MDA-MB-231; 5.37 µM in the data set on CAKI-1. Further, the GI50 in the data set on NCI-H522 was 0.372 µM; in the data set on U-251 it was 3.24 µM; in the data set on SK-MEL-5, 1.17 µM; with SK-OV-3, 2.19 µM; in the data set on BT-549, 1.45 µM; in the data set with HCT-116, 3.02 µM. Besides, the GI50 in the data set on LOX IMVI is 2.24 µM; in the data set on UACC-257, more than 100 µM; in the data set on NCI-H322M, 4.27 µM; in the data set on Malme-3M it was 0.891 µM; in the data set with SNB-19, 4.37 µM; in the data set on RXF 393, 3.09 µM. The molecule further gave a GI50 in the data set with SF-295 of 2.57 µM. In the data set on A10, this molecule gave a pEC50 of 5.39. This molecule also yielded a solubility in [1] of 372 µM (≈ 154 µg/mL). For the same molecule, the Ratio with MDA-MB-435 [3] is listed as 4.5.

For `COc1ccc([C@H]2[C@H](c3cc(OC)c(OC)c(OC)c3)C(C)=NN2C(C)=O)cc1[N+](=O)[O-]` (relative stereo), the values for the pIC50 with L1210 and in the data set on B16 were 4.49 and less than 4.00, respectively.

On to `COc1ccc(OC)c([C@H]2[C@H](c3cc(OC)c(OC)c(OC)c3)C(C)=NN2C(C)=O)c1` (relative stereo), for which the pIC50 in the data set with L1210 and with B16 was less than 4.00 each time.

With `COc1cc([C@@H]2C(C)=NN(C(C)=O)[C@H]2c2cc(OC)c(OC)c(OC)c2)cc(OC)c1OC` (relative stereo), the pIC50 in the data set with L1210 and with B16 was less than 4.00 throughout.

For `COc1ccc(/C=C\c2cc(OC)c(OC)c(OC)c2)cc1O` [COMBRETASTATIN A4], the results for the pIC50 with L1210 and in the data set on B16 were 8.52 and 8.70, respectively.
